Results: PMC4553143 (Circulation research, 2015)

Legend:
[1] = tested on: granzyme B activity; format: in vivo, mouse
Procedure, shortened: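 Male CMy-Tg and C57BL/6 WT mice (10–12 weeks) received OT-1 CD8+ T cells i.p. in PBS (2.0, 3.5 or 5.0 × 10^6). Dexamethasone 0.75 mg/kg or PBS i.p. daily, days 1–4. Day 4: probe i.v. (50 μL, 1 μmol/L in PBS) or ProSense 680 (2 nmol/150 μL). After 24 h: FMT-CT under anaesthesia; ex vivo FRI, 680 nm channel.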

[2] = tested on: CMy-Tg mice; assay: Heart and serum markers and histology in CD8+ T cell-mediated myocarditis; format: in vivo, mouse; conditions: CMy-Tg mice 5 days post transfer of 3.5 × 10^6 OT-1 CD8+ T cells
Procedure, shortened: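 CMy-Tg (n = 12) and WT (n = 4) mice received 3.5 × 10^6 OT-1 CD8+ T cells. PBS vehicle or dexamethasone (0.75 mg/kg) i.p. on days 1–4. Hearts and serum collected at day 5. Heart granzyme B and cleaved caspase-3 measured by Western blot, normalized to GAPDH. Serum granzyme B, interferon-γ and cardiac troponin-I assayed. P values versus vehicle of each strain.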

[3] = tested on: OT-1 CD8+ T cells / CMy-Tg cardiomyocytes; assay: Granzyme B expression in OT-1 CD8+ T cells and co-cultures in vitro; format: cell-based, mouse
[4] = tested on: CMy-Tg mice; assay: Survival study in CD8+ T cell-mediated myocarditis; format: in vivo, mouse; conditions: 0.75 mg/kg i.p. for 4 days; 2.0 × 10^6 OT-1 cells; n = 8
Procedure, shortened: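 Male CMy-Tg and WT C57BL/6 mice (10–12 weeks) received 2.0, 3.5 or 5.0 × 10^6 OT-1 CD8+ T cells i.p. in PBS. Dexamethasone 0.75 mg/kg/day, freshly dissolved in sterile PBS, given i.p. in 100 μL on days 1–4 after cell transfer; controls received PBS. Survival followed for 28 days; Kaplan–Meier analysis, n = 8 per group.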

[5] = target: T1, granzyme B in lysates of CD8+ T cells (Mus musculus, UniProt P04187); assay: Probe activation by lysates of CD8+ T cells; format: biochemical
T1 sequence (P04187 21-247): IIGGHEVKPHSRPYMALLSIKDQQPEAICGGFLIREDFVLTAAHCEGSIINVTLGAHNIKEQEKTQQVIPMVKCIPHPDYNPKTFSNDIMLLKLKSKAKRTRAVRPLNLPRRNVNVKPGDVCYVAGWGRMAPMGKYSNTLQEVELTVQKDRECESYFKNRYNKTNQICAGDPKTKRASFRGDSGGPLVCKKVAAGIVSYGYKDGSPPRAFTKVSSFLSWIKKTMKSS

[6] = tested on: chymotrypsin; assay: Enzymatic assay of nanoprobe activation; format: biochemical; conditions: chymotrypsin 0.01 mg/mL, 82-fold excess activity; n = 3
[7] = tested on: granzyme B activity; assay: Ex vivo FRI in cardiac myosin-induced experimental autoimmune myocarditis; parameters: species or system mouse; conditions: 24 hours post probe injection, 21 days after immunization
Procedure, shortened: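 Balb/cByJ mice were immunized with a murine α-myosin H chain-derived peptide (n = 16); controls received PBS instead (n = 4). Granzyme B-sensitive probe given i.v. on day 20. One day later, excised hearts and sections were imaged by microscopic ex vivo FRI in the 680 nm channel. Exposure: 1 min for tissue, 30 min for heart sections.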

## C[C@@H]1C[C@H]2[C@@H]3CCC4=CC(=O)C=C[C@]4(C)[C@@]3(F)[C@@H](O)C[C@]2(C)[C@@]1(O)C(=O)CO [dexamethasone]
[1]; dexamethasone administration in vivo, vehicle 504±263, P=0.002
  granzyme B activity, fluorescence intensities in hearts: 194±77 fluorescence intensities
[2]
  serum concentrations of granzyme B, interferon-γ, and cardiac troponin-I: limited these increases
[2]; Western blot
  protein levels of granzyme B and active caspase-3 in hearts: reduced these concentrations
[3]; 48 hours of anti-CD3 stimulation
  granzyme B protein concentrations in OT-1 CD8+ T cells and their culture medium: did not mute this rise
[3]; CMy-Tg cardiomyocytes co-cultured with OT-1 CD8+ T cells, confocal microscopy
  probe signals colocalized with granzyme B activity: decreased the probe signals
[4]
  survival of CMy-Tg mice: survived for 28 days

## GIEFDSGGC [granzyme B-sensitive nanoprobe]
[1]; CD8+ T cell-mediated myocardial injury model
  signal compared with ProSense 680: substantially higher signal
[5]; lysates of Balb/c WT CD8+ T cells stimulated with anti-CD-3, 48 hours
  fluorescent signal from the probe incubated with lysates: increased above baseline after 48 hours
[5]; lysates of granzyme B-deficient CD8+ T cells
  fluorescent signal from the probe incubated with lysates: did not demonstrate a comparable increase
[6]
  probe activation on incubation with chymotrypsin: activation comparable in intensity to Granzyme B
[7]
  signals from the probe in heart tissues and sections, EAM Balb/cByJ vs WT mice: higher signals
